Source: PubChem BioAssay (several laboratories)
Beta2AR agonist: activates human beta-2 adrenergic receptor causing internalization | actives 0.43% (n = 340,000) | Am2.2-beta2AR cells, FAP receptor internalization, flow cytometry | P07550 | response, % (concentration not given with the values);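 active = response above a set limit, near 3 SD of response in nonfluorescent compounds, cut at about 42% in these data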
Arr AP2 block: blocks beta-arrestin peptide binding to AP2 adaptin; FITC-arrestin peptide / GST-AP2 beads, flow cytometry; AP2 beta2 appendage carries R879A mutation; inhibition, % at 10 µM; actives 0.31% (n = 340,000); AID 504490;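 active = inhibition above a set limit, near 3 SD of compounds lacking own fluorescence, cut at about 54% in these data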;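 also: plate controls were DMSO wells for no effect and 5 µM unlabelled arrestin peptide for full effect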
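Measured by: flow cytometry, FL1 (488/535 nm); Material: AP2 appendage R879A on GSH beads; Evaluation: percent response; Timing: pre-incubation 12 min, peptide binding 1 h, room temperature; Also added: 50 nM FITC-arrestin peptide; Medium: PBS with 0.05% Tween 20 and 0.1% BSA.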
MBD2 DNA inh: blocks human MBD2 binding to methylated DNA. Q9UBB5. TR-FRET, MBD2 binding to methylated oligonucleotide. inhibition, % at 4.4 µM. actives 0.31% (n = 370,000). AID 686964; in the data active = inhibition above about 13%
ABHD5-PLIN5 inh: inhibitors of human ABHD5-perilipin-5 interaction. actives 0.78% (n = 360,000). Split G. princeps luciferase complementation, luminescence, 4 h. inhibition, % at 4 µM. Q00G26+Q8WTS1;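 active = inhibition above the mean inhibition across every tested compound plus 3 SD, cut at about 22% in these data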;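 also: 0% = DMSO only wells and the 100% control is not disclosed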
Rin1 Abl inh: human Rin1-Abl interaction inhibition | P00519+Q13671 | TR-FRET Rin1/Abl binding, biochemical | inhibition, % at 7.35 µM | actives 0.4% (n = 360,000) | AID 588664; in the data active = inhibition above about 5%, passing the limit was not always enough
UHRF1 binding: blocks human UHRF1 binding to methylated DNA; UHRF1 binding to methylated oligo, TR-FRET; AID 687016; actives 0.75% (n = 370,000); Q96T88; inhibition, % at 4.4 µM; in the data active = inhibition above about 21%;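 also: UHRF1 SRA domain binding a hemimethylated CpG hairpin DNA probe; 0% = median of test compound wells and 100% = reference inhibitor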
Arr-AP2 CP1: inhibitors of human beta-arrestin and AP2 interaction; GST-AP2 beads, FITC arrestin peptide binding, flow cytometry; GST-fused beta2-adaptin appendage, R879A mutant; actives 2% (n = 1,300); inhibition, % at 10 µM; shares compounds with Arr AP2 block;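 active = inhibition above a set limit, roughly 3 SD of non-fluorescent compound noise, cut at about 38% in these data; inactive = inhibition at or below that limit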;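 also: loss of bead fluorescence from 50 nM FITC arrestin peptide bound to appendage; 0% = negative control wells and 100% = excess unlabelled arrestin peptide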
Target sequence (P63010 whole entry, looked up, the tested form may be a part, one chain of several): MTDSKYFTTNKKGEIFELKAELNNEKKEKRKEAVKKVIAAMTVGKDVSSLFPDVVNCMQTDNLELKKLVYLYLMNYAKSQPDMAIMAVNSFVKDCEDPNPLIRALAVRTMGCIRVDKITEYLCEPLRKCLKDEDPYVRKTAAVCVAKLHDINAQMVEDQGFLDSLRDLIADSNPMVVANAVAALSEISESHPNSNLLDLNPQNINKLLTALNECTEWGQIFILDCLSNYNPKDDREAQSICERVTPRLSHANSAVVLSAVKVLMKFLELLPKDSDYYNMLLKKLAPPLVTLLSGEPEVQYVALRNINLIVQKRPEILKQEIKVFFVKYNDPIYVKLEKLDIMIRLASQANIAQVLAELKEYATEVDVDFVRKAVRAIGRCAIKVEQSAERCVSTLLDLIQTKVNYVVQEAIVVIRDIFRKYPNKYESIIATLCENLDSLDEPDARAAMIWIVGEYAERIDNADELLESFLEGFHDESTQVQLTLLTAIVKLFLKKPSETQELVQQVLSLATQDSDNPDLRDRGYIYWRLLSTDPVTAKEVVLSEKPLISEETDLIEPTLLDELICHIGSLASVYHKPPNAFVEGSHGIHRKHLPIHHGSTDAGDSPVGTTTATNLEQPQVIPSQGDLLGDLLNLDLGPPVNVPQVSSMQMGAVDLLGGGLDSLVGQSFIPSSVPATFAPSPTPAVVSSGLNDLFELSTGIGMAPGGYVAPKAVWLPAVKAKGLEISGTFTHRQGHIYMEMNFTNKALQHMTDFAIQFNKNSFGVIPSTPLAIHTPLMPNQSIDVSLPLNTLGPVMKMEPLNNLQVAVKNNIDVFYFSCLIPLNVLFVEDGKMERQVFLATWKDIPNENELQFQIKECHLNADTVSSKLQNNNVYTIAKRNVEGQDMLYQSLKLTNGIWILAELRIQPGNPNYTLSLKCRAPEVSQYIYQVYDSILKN
GST GSH counter: disrupts GST binding to glutathione beads, arrestin-AP2 artifact | actives 2% (n = 1,300) | inhibition, % at 10 µM | shares compounds with Arr AP2 block | GST-fluorescein binding to GSH beads, fluorescence, counter-screen;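 active = inhibition above 50%, about 3 SD of the inhibition seen with non-fluorescent compounds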;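 also: fluorescein maleimide labelled GST captured on 4 micron glutathione beads; higher means more loss of bead fluorescence from quenching or blocked binding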
Rin1 Abl conf: Rin1-Abl interaction inhibition confirmation; actives 49% (n = 1,300); TR-FRET Rin1-Abl binding, purified proteins; inhibition, % at 7.35 µM; shares compounds with Rin1 Abl inh
GFP quencher: GFP fluorescence interference artifact; shares compounds with Rin1 Abl inh; inhibitors/quenchers counterscreen; inhibition, % at 6.75 µM; actives 8.5% (n = 1,300); AID 602125;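 also: ABL1-eGFP fusion protein alone without its partner RIN1-SBP; 0% = protein with vehicle and 100% = wells lacking protein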
GFP quench DR: counter-screen for Rin1-Abl inhibitors: GFP quenchers, dose response. shares compounds with Rin1 Abl inh. GFP fluorescence interference/quenching counterscreen. IC50, µM. 230 tested, under 10 active. AID 602182; call rule not given here;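 also: ABL1-eGFP fusion protein alone without its RIN1 binding partner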
ABHD5-PLIN5 conf: ABHD5-PLIN5 interaction inhibition, confirmed; shares compounds with ABHD5-PLIN5 inh; biochemical ABHD5-PLIN5 interaction, luminescence; inhibition, % at 4 µM; actives 67% (n = 2,200); AID 651612; in the data active = inhibition above about 23%;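 also: 0% = DMSO vehicle wells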
HNF4 counter: active in HNF4 split-luciferase counter-screen for ABHD5-PLIN5 inhibitors. shares compounds with ABHD5-PLIN5 inh. HNF4 dimerization, luminescence, biochemical. inhibition, % at 4 µM. actives 77% (n = 2,200). AID 651674;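 active = mean inhibition across replicate wells exceeding the computed hit threshold, cut at about 13% in these data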;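 also: light from luciferase halves that rejoin when HNF4 fusion proteins dimerize; 0% = DMSO only wells and the 100% control is not given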
UHRF1 ctr MBD2: inhibits human UHRF1 binding to methylated oligonucleotide, MBD2 counter-screen. inhibition, % at 4.4 µM. shares compounds with MBD2 DNA inh. actives 25% (n = 1,000). TR-FRET. AID 720530; in the data active = inhibition above about 21%;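 also: UHRF1 SRA domain binding a labeled hemimethylated CpG hairpin DNA; 0% = vehicle only and 100% = reference inhibitor with vehicle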
MBD2 DBD conf: MBD2-DBD methyl-DNA binding inhibition, TR-FRET confirmation; shares compounds with MBD2 DNA inh; TR-FRET MBD2-DBD binding to methylated oligonucleotide; inhibition, % at 4.4 µM; actives 26% (n = 1,000); AID 720531; in the data active = inhibition above about 14%
Active calls of the source: *; . = not tested or not shown. Compounds with a hit are over-represented: about 2.5% of the library has one in this group of screens. Rule as the data show it, unless noted: active = inhibition above about 6.5%; inactive = the rest.

SMILES | Beta2AR agonist | Arr AP2 block | MBD2 DNA inh | ABHD5-PLIN5 inh | Rin1 Abl inh | UHRF1 binding | Arr-AP2 CP1 | GST GSH counter | others
COc1cc(-n2c(C)nc3cc(C(=O)N4CCCC4)ccc32)cc(OC)c1OC | . | . | -0.5 | . | . | 0.1 | . | .
NS(=O)(=O)c1ccc(N/N=C/c2ccc(O)c(O)c2O)c([N+](=O)[O-])c1 | -24.8 | 77.8* | -5.7 | 2.4 | 40.0* | 8.0 | 40.7* | 14.4 | Rin1 Abl conf=45.5*;GFP quencher=30.0*
Cc1cc(C)c(C(=O)N2CCCC(CNS(=O)(=O)c3cccs3)C2)o1 (stereo not drawn) | -0.2 | -8.7 | 0.6 | -4.2 | -3.0 | 1.1 | . | .
C=CC(=O)NC1CCCCN(CC)C1=O (stereo not drawn) | . | . | 7.5 | . | . | 3.8 | . | .
COc1cccc(N2CCN(CC(=O)N(C)Cc3ccccc3Cl)CC2)c1 | . | . | 1.8 | . | . | 0.5 | . | .
Cc1c(NC(=O)c2ccc(N(C)S(=O)(=O)c3ccccc3)cc2)c(=O)n(-c2ccccc2)n1C | -2.8 | 54.2* | 1.4 | 3.2 | 9.8* | 0.4 | -2.3 | -7.1 | Rin1 Abl conf=0.8;GFP quencher=-1.9
O=C1C(Cl)=C(NC(=O)c2ccccc2)C(=O)C(Cl)=C1NC(=O)c1ccccc1 | 56.3* | 58.1* | -4.7 | 71.3* | 2.1 | -1.9 | 75.0* | 8.8 | ABHD5-PLIN5 conf=103.5*;HNF4 counter=110.2*
COc1ccc(OC)c(S(=O)(=O)Nc2cccc(-c3ccc(N4CCCCCC4)nn3)c2)c1 | 11.5 | 60.0* | -0.4 | -5.5 | -2.9 | -2.6 | 6.0 | -4.4
C/C(C=NNC(=O)CSc1nc2ccccc2n1Cc1ccccc1Cl)=C\c1ccccc1 | . | . | -8.7 | . | . | 1.4 | . | .
Cc1ccc(C2/C(=C(\O)c3ccc4c(c3)OCCO4)C(=O)C(=O)N2CC2CCCO2)cc1 (stereo not drawn) | 8.3 | 58.5* | 1.8 | 3.0 | 8.5* | -5.1 | -1.4 | -4.5 | Rin1 Abl conf=-5.5;GFP quencher=0.0
CCn1ncc(C(=O)Nc2ccc([N+](=O)[O-])cc2OC)c1C | -3.3 | 0.8 | -3.3 | -5.5 | 0.5 | -1.1 | . | .
Cc1ccccc1CN1CCCCC(NC(=O)c2ccc(F)cc2)C1=O (stereo not drawn) | . | . | -6.7 | . | . | -2.3 | . | .
CC(C)=CCCC(C)CN1CCC(n2nccc2NC(=O)c2cccnc2)CC1 (stereo not drawn) | 5.2 | 59.8* | -4.9 | 10.0 | -2.9 | -1.3 | -10.1 | -5.0
COc1ccc(CN(C)C(=O)c2cc(S(=O)(=O)N3CCOCC3)ccc2N2CCCC2)cc1 | -5.0 | 5.7 | 4.8 | 5.2 | 4.0 | 20.6 | -2.5 | -3.9
COC(=O)C[C@H]1CC[C@@H]2[C@@H](COc3ccc(NC(=O)c4ccccc4)cc3C(=O)N2C)O1 | . | . | -4.3 | . | . | -1.6 | . | .
CCOC(=O)CN1C(=O)NC2NC(=O)NC21 (stereo not drawn) | -2.3 | 79.0* | -1.2 | -1.6 | 14.1* | 2.0 | 3.5 | -5.5 | Rin1 Abl conf=18.3*;GFP quencher=-0.1;GFP quench DR=>67.5
CCn1c(O)c2ccc(C(=O)N=NC(=O)c3ccccc3)cc2c1O | -4.9 | 57.8* | -1.7 | 7.7 | -0.7 | 0.3 | 13.2 | -4.6
O=C(c1cnn2c(C(F)F)cc(-c3ccccc3)nc12)N1CCCc2ccccc21 | -4.6 | -7.9 | . | -2.0 | -2.8 | . | 5.4 | 3.0
CCN(c1ccccc1)S(=O)(=O)c1cccc(C(=O)NCC2(N(C)C)CCCCC2)c1 | -3.1 | 14.5 | 22.7* | 2.3 | -1.9 | 11.2 | 16.7 | -2.2 | UHRF1 ctr MBD2=2.9;MBD2 DBD conf=9.1
COCCN(C(=O)COC(=O)/C(=C/c1ccccc1)NC(C)=O)c1c(N)n(Cc2ccccc2)c(=O)[nH]c1=O | 12.4 | 59.3* | 0.3 | 8.4 | 2.6 | -1.9 | 10.5 | -0.5
Cc1c(NS(=O)(=O)c2cccc(C(=O)NCc3ccco3)c2)c(=O)n(-c2ccccc2)n1C | 8.7 | 95.0* | 0.6 | 25.2* | 4.3 | 2.5 | 5.6 | -9.2 | ABHD5-PLIN5 conf=11.5;HNF4 counter=14.3*
COc1ccc(CN2CCC(CNC(=O)Nc3ccc(Cl)cc3)CC2)cc1 | . | . | 4.8 | . | . | 2.5 | . | .
CC[C@H]1OC(=O)[C@H](C)[C@@H](O[C@H]2C[C@@](C)(OC)[C@@H](O)[C@H](C)O2)C(C)[C@@H](O[C@@H]2O[C@H](C)C[C@H](N(C)C)[C@H]2O)[C@](C)(O)C[C@@H](C)CN(C)[C@H](C)[C@@H](O)[C@]1(C)O (stereo partly drawn) | . | . | 3.5 | . | . | 2.0 | . | .
CCC(C)(C)NC(=O)C(c1ccccc1F)N(C(=O)c1ccn[nH]1)c1ccccc1 (stereo not drawn) | -1.4 | -5.4 | 3.9 | -3.1 | -0.8 | 9.0 | . | .
O=C(CN1CCN(c2ccccn2)CC1)Nc1ccccc1 | 1.0 | 5.3 | -3.0 | 13.0 | -1.8 | -0.5 | . | .
CC(Oc1ccc(Br)cc1)C(=O)N1CCC(C(N)=O)CC1 (stereo not drawn) | 1.4 | 58.5* | 0.1 | 45.0* | 6.0 | 2.9 | 2.8 | -1.6 | ABHD5-PLIN5 conf=9.7;HNF4 counter=6.6
CCCC(=O)OCCNc1cc(Sc2nc3ccccc3[nH]2)c2nonc2c1[N+](=O)[O-] | 36.7 | 54.6* | -5.8 | 50.1* | -4.7 | -14.1 | -0.4 | 6.6 | ABHD5-PLIN5 conf=61.0*;HNF4 counter=110.1*
COc1ccc(F)cc1C(=O)C1CCCN(Cc2cn(C)c3ccccc23)C1 (stereo not drawn) | 3.0 | 54.5* | -2.0 | 9.0 | 9.9* | 0.4 | 13.3 | -6.2 | Rin1 Abl conf=0.5;GFP quencher=-1.8
COc1ccc(Cn2cc(CN3[C@H](Cc4ccccc4)COc4cc(Br)ccc4S3(=O)=O)nn2)cc1 | . | . | -0.7 | . | . | -1.2 | . | .
